Source: ChEMBL document CHEMBL4689842, “EUbOPEN Chemogenomics Library wave 1” (2021)
Several values for one entry are separate records, joined by “and”; a condition that tells them apart may be missing. Equal entries are not always repeated.

Legend:
Format in all cases: toxicity, cell-based
Fibroblast [1] = test: Multiplex assay against human fibroblast; conditions: 1 µM, compound concentration 1 uM
Outline: (§1)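 Values for tubulin, mitochondrial-mass and membrane-permeability phenotypes are per cents of cells with healthy nuclei. These cells were identified by CellPathfinder machine-learning gating of live cells that had been stained at seeding with Hoechst33342, BioTracker Green Microtubule Cytoskeleton Dye, MitoTracker Red and Annexin V Alexa Fluor 680 and imaged on a CQ1 microscope at 37°C and 5% CO2 after compound addition. The gating first set Hoechst high-intensity objects apart from normal cells, then split normal cells into healthy, pyknosed or fragmented nuclei, and pyknosed cells into mitotic or apoptotic.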

HEK-293T [2] = test: Multiplex assay against HEK293T; conditions: human, 1 µM, compound concentration 1 uM; outline: as §1;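 as to Population Tubulin-Different-Phenotype (%): share of the cells with healthy nuclei that show this phenotype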
U2OS [3] = test: Multiplex assay against U2OS; conditions: human, 1 µM, compound concentration 1 uM; outline: as §1
HEK-293T [4] = test: Incucyte cell viability with HEK293T; conditions: human, 10 µM, compound concentration 10 uM; also: filed as whole numbers so only -1 and 0 and 1 occur
Fibroblast [5] = test: Incucyte cell viability with human fibroblast; conditions: 10 µM, compound concentration 10 uM; also: filed as whole numbers so only -1 and 0 and 1 occur
U2OS [6] = test: Incucyte cell viability with U2OS; conditions: human, 10 µM, compound concentration 10 uM; also: filed as whole numbers so only -1 and 0 and 1 occur
[7] = 6 h, replicate number 1, timepoint 6 hours
[8] = 12 h, replicate number 1, timepoint 12 hours
[9] = 18 h, replicate number 1, timepoint 18 hours
[10] = 24 h, replicate number 1, timepoint 24 hours

COc1cc(Nc2ccnc3ccc(Br)cc23)cc(OC)c1OC
Population Apoptotic (%) (Fibroblast [1]; 12 h, replicate 1): 51% and 75% | Population Fragmented Nuclei (%) (Fibroblast [1]; 12 h, replicate 1): 26% and 28% | Population Healthy Nuclei (%) (Fibroblast [1]; 12 h, replicate 1): 50% and 56% | Population Hoechst High Intensity Objects (%) (Fibroblast [1]; 12 h, replicate 1): 11% | Population Membrane Permeable-Phenotype (%) (Fibroblast [1]; 12 h, replicate 1): 5% and 4% | Population Mitochondria Different-Phenotype (%) (Fibroblast [1]; 12 h, replicate 1): 22% and 8% | Population Mitotic Cells (%) (Fibroblast [1]; 12 h, replicate 1): 48% and 25% | Population Normal (%) (Fibroblast [1]; 12 h, replicate 1): 88% | Population Pyknosed Nuclei (%) (Fibroblast [1]; 12 h, replicate 1): 23% and 15% | Total Cell Count (Fibroblast [1]; 12 h, replicate 1): 152 and 176 | Population Apoptotic (%) (Fibroblast [1]; 12 h, replicate 2): 50% | Population Fragmented Nuclei (%) (Fibroblast [1]; 12 h, replicate 2): 66% and 79% | Population Hoechst High Intensity Objects (%) (Fibroblast [1]; 12 h, replicate 2): 49% and 39% | Population Membrane Permeable-Phenotype (%) (Fibroblast [1]; 12 h, replicate 2): 11% and 0% | Population Mitotic Cells (%) (Fibroblast [1]; 12 h, replicate 2): 50% | Population Normal (%) (Fibroblast [1]; 12 h, replicate 2): 50% and 60% | Population Pyknosed Nuclei (%) (Fibroblast [1]; 12 h, replicate 2): 6% and 11% | Population Tubulin-Different-Phenotype (%) (Fibroblast [1]; 12 h, replicate 2): 11% and 0% | Total Cell Count (Fibroblast [1]; 12 h, replicate 2): 65 and 56 | Population Apoptotic (%) (Fibroblast [1]; 24 h, replicate 1): 76% | Population Fragmented Nuclei (%) (Fibroblast [1]; 24 h, replicate 1): 28% and 23% | Population Healthy Nuclei (%) (Fibroblast [1]; 24 h, replicate 1): 55% and 61% | Population Hoechst High Intensity Objects (%) (Fibroblast [1]; 24 h, replicate 1): 15% | Population Membrane Permeable-Phenotype (%) (Fibroblast [1]; 24 h, replicate 1): 6% and 1% | Population Mitochondria Different-Phenotype (%) (Fibroblast [1]; 24 h, replicate 1): 1% | Population Mitotic Cells (%) (Fibroblast [1]; 24 h, replicate 1): 23% | Population Normal (%) (Fibroblast [1]; 24 h, replicate 1): 84% | Population Pyknosed Nuclei (%) (Fibroblast [1]; 24 h, replicate 1): 15% | Total Cell Count (Fibroblast [1]; 24 h, replicate 1): 189 and 165 | Population Fragmented Nuclei (%) (Fibroblast [1]; 24 h, replicate 2): 65% and 71% | Population Healthy Nuclei (%) (Fibroblast [1]; 24 h, replicate 2): 31% and 15% | Population Hoechst High Intensity Objects (%) (Fibroblast [1]; 24 h, replicate 2): 42% and 34% | Population Membrane Permeable-Phenotype (%) (Fibroblast [1]; 24 h, replicate 2): 9% and 0% | Population Mitochondria Different-Phenotype (%) (Fibroblast [1]; 24 h, replicate 2): 18% and 40% | Population Normal (%) (Fibroblast [1]; 24 h, replicate 2): 57% and 65% | Population Tubulin-Different-Phenotype (%) (Fibroblast [1]; 24 h, replicate 2): 0% and 20% | Total Cell Count (Fibroblast [1]; 24 h, replicate 2): 61 and 49 | Population Apoptotic (%) (HEK-293T [2]; 12 h, replicate 1): 21% and 25% | Population Fragmented Nuclei (%) (HEK-293T [2]; 12 h, replicate 1): 24% and 18% | Population Healthy Nuclei (%) (HEK-293T [2]; 12 h, replicate 1): 35% and 54% | Population Hoechst High Intensity Objects (%) (HEK-293T [2]; 12 h, replicate 1): 16% | Population Membrane Permeable-Phenotype (%) (HEK-293T [2]; 12 h, replicate 1): 12% and 4% | Population Mitotic Cells (%) (HEK-293T [2]; 12 h, replicate 1): 78% and 74% | Population Normal (%) (HEK-293T [2]; 12 h, replicate 1): 83% | Population Pyknosed Nuclei (%) (HEK-293T [2]; 12 h, replicate 1): 40% and 27% | Total Cell Count (HEK-293T [2]; 12 h, replicate 1): 627 and 585 | Population Apoptotic (%) (HEK-293T [2]; 12 h, replicate 2): 17% and 8% | Population Fragmented Nuclei (%) (HEK-293T [2]; 12 h, replicate 2): 11% and 4% | Population Healthy Nuclei (%) (HEK-293T [2]; 12 h, replicate 2): 59% and 75% | Population Membrane Permeable-Phenotype (%) (HEK-293T [2]; 12 h, replicate 2): 3% and 0% | Population Mitotic Cells (%) (HEK-293T [2]; 12 h, replicate 2): 82% and 91% | Population Normal (%) (HEK-293T [2]; 12 h, replicate 2): 92% and 97% | Population Pyknosed Nuclei (%) (HEK-293T [2]; 12 h, replicate 2): 29% and 20% | Total Cell Count (HEK-293T [2]; 12 h, replicate 2): 1015 and 1049 | Population Apoptotic (%) (HEK-293T [2]; 24 h, replicate 1): 32% and 19% | Population Fragmented Nuclei (%) (HEK-293T [2]; 24 h, replicate 1): 23% and 12% | Population Healthy Nuclei (%) (HEK-293T [2]; 24 h, replicate 1): 41% and 67% | Population Hoechst High Intensity Objects (%) (HEK-293T [2]; 24 h, replicate 1): 14% and 10% | Population Membrane Permeable-Phenotype (%) (HEK-293T [2]; 24 h, replicate 1): 7% | Population Mitotic Cells (%) (HEK-293T [2]; 24 h, replicate 1): 67% and 80% | Population Normal (%) (HEK-293T [2]; 24 h, replicate 1): 85% and 89% | Population Pyknosed Nuclei (%) (HEK-293T [2]; 24 h, replicate 1): 35% and 20% | Population Tubulin-Different-Phenotype (%) (HEK-293T [2]; 24 h, replicate 1): 30% and 15% | Total Cell Count (HEK-293T [2]; 24 h, replicate 1): 604 and 574 | Population Apoptotic (%) (HEK-293T [2]; 24 h, replicate 2): 14% and 7% | Population Fragmented Nuclei (%) (HEK-293T [2]; 24 h, replicate 2): 11% and 8% | Population Healthy Nuclei (%) (HEK-293T [2]; 24 h, replicate 2): 50% and 79% | Population Hoechst High Intensity Objects (%) (HEK-293T [2]; 24 h, replicate 2): 8% and 3% | Population Membrane Permeable-Phenotype (%) (HEK-293T [2]; 24 h, replicate 2): 2% and 1% | Population Mitochondria Different-Phenotype (%) (HEK-293T [2]; 24 h, replicate 2): 55% | Population Mitotic Cells (%) (HEK-293T [2]; 24 h, replicate 2): 86% and 92% | Population Normal (%) (HEK-293T [2]; 24 h, replicate 2): 91% and 96% | Total Cell Count (HEK-293T [2]; 24 h, replicate 2): 1011 and 1289 | Population Apoptotic (%) (U2OS [3]; 12 h, replicate 1): 45% and 33% | Population Fragmented Nuclei (%) (U2OS [3]; 12 h, replicate 1): 9% and 8% | Population Healthy Nuclei (%) (U2OS [3]; 12 h, replicate 1): 83% and 79% | Population Hoechst High Intensity Objects (%) (U2OS [3]; 12 h, replicate 1): 6% and 5% | Population Membrane Permeable-Phenotype (%) (U2OS [3]; 12 h, replicate 1): 22% and 14% | Population Mitochondria Different-Phenotype (%) (U2OS [3]; 12 h, replicate 1): 28% and 29% | Population Mitotic Cells (%) (U2OS [3]; 12 h, replicate 1): 54% and 66% | Population Normal (%) (U2OS [3]; 12 h, replicate 1): 93% and 94% | Population Pyknosed Nuclei (%) (U2OS [3]; 12 h, replicate 1): 7% and 11% | Population Tubulin-Different-Phenotype (%) (U2OS [3]; 12 h, replicate 1): 39% and 14% | Total Cell Count (U2OS [3]; 12 h, replicate 1): 135 and 196 | Population Fragmented Nuclei (%) (U2OS [3]; 12 h, replicate 2): 12% and 20% | Population Healthy Nuclei (%) (U2OS [3]; 12 h, replicate 2): 70% and 71% | Population Hoechst High Intensity Objects (%) (U2OS [3]; 12 h, replicate 2): 12% and 19% | Population Membrane Permeable-Phenotype (%) (U2OS [3]; 12 h, replicate 2): 25% and 16% | Population Mitochondria Different-Phenotype (%) (U2OS [3]; 12 h, replicate 2): 38% and 23% | Population Normal (%) (U2OS [3]; 12 h, replicate 2): 87% and 80% | Population Pyknosed Nuclei (%) (U2OS [3]; 12 h, replicate 2): 16% | Population Tubulin-Different-Phenotype (%) (U2OS [3]; 12 h, replicate 2): 37% and 22% | Total Cell Count (U2OS [3]; 12 h, replicate 2): 102 and 150 | Population Apoptotic (%) (U2OS [3]; 24 h, replicate 1): 31% and 83% | Population Fragmented Nuclei (%) (U2OS [3]; 24 h, replicate 1): 11% and 13% | Population Healthy Nuclei (%) (U2OS [3]; 24 h, replicate 1): 71% and 66% | Population Hoechst High Intensity Objects (%) (U2OS [3]; 24 h, replicate 1): 6% | Population Membrane Permeable-Phenotype (%) (U2OS [3]; 24 h, replicate 1): 18% and 16% | Population Normal (%) (U2OS [3]; 24 h, replicate 1): 93% | Population Pyknosed Nuclei (%) (U2OS [3]; 24 h, replicate 1): 17% and 20% | Population Tubulin-Different-Phenotype (%) (U2OS [3]; 24 h, replicate 1): 21% and 22% | Total Cell Count (U2OS [3]; 24 h, replicate 1): 259 and 175 | Population Fragmented Nuclei (%) (U2OS [3]; 24 h, replicate 2): 10% and 14% | Population Healthy Nuclei (%) (U2OS [3]; 24 h, replicate 2): 58% and 59% | Population Hoechst High Intensity Objects (%) (U2OS [3]; 24 h, replicate 2): 16% | Population Membrane Permeable-Phenotype (%) (U2OS [3]; 24 h, replicate 2): 22% and 17% | Population Mitochondria Different-Phenotype (%) (U2OS [3]; 24 h, replicate 2): 57% and 19% | Population Normal (%) (U2OS [3]; 24 h, replicate 2): 83% | Population Pyknosed Nuclei (%) (U2OS [3]; 24 h, replicate 2): 31% and 25% | Population Tubulin-Different-Phenotype (%) (U2OS [3]; 24 h, replicate 2): 33% and 28% | Total Cell Count (U2OS [3]; 24 h, replicate 2): 113 and 193 | Growth Rate (HEK-293T [4]; [7]): 0 | Growth Rate (HEK-293T [4]; [8]): 0 | Growth Rate (HEK-293T [4]; [9]): 0 | Growth Rate (HEK-293T [4]; [10]): 0 | Growth Rate (Fibroblast [5]; [7]): 0 | Growth Rate (Fibroblast [5]; [8]): 0 | Growth Rate (Fibroblast [5]; [9]): 0 | Growth Rate (Fibroblast [5]; [10]): 0 | Growth Rate (U2OS [6]; 0 h, replicate number 1, timepoint 0 hours): 0 | Growth Rate (U2OS [6]; [7]): 0 | Growth Rate (U2OS [6]; [8]): 0 | Growth Rate (U2OS [6]; [9]): 0 | Growth Rate (U2OS [6]; [10]): 0
